ChEMBL document CHEMBL1128297, “Determination of receptor-ligand kinetic and equilibrium binding constants using surface plasmon resonance: application to the lck SH2 domain and phosphotyrosyl peptides” (J Med Chem, 1995)

Tests used:
[1] = molecular target: Tyrosine-protein kinase Lck (Homo sapiens) (UniProt P06239); assay: Equilibrium constant for competitive binding to p56 lck SH2 domain by SPR after 4th run
Method in brief: (§1)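 Injected at 5 μL/min over streptavidin chip bearing biotinylated EPQpYEEIPIA (500 nM loading); 10 mM HCl regeneration. Plateau RU vs peptide fitted by nonlinear regression (eq 15) for KS, KC fixed from direct binding.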

[2] = molecular target: Tyrosine-protein kinase Lck (Homo sapiens) (UniProt P06239); assay: Equilibrium constant for competitive binding to p56 lck SH2 domain by SPR after 2nd run; method in brief: as §1
[3] = molecular target: Tyrosine-protein kinase Lck (Homo sapiens) (UniProt P06239); assay: Equilibrium constant for competitive binding to p56 lck SH2 domain by SPR after 5th run; method in brief: as §1
[4] = molecular target: Tyrosine-protein kinase Lck (Homo sapiens) (UniProt P06239); assay: Equilibrium constant for competitive binding to p56 lck SH2 domain by SPR after 3rd run; method in brief: as §1
[5] = molecular target: Tyrosine-protein kinase Lck (Homo sapiens) (UniProt P06239); assay: Equilibrium constant for competitive binding to p56 lck SH2 domain by SPR after 1st run; method in brief: as §1

Tyrosine-protein kinase Lck (Homo sapiens), sequence (P06239 2-509 limits assumed): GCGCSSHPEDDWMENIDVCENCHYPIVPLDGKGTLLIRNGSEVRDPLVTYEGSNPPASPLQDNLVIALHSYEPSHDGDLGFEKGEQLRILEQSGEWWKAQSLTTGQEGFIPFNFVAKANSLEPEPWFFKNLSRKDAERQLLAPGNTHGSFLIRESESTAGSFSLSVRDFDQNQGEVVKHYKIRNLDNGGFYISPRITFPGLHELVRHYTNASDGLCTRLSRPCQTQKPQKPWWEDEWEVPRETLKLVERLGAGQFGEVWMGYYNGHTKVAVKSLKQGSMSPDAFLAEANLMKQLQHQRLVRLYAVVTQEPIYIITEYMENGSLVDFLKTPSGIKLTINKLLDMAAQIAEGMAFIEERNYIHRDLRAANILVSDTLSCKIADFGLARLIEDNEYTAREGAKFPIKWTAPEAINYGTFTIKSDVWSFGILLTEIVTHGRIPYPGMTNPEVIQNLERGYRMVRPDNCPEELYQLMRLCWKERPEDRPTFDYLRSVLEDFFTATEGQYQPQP

Row | Structure (SMILES) | Ks [1] [nM] | Ks [2] [nM] | Ks [3] [µM] | Ks [4] [nM] | Ks [5] [nM]
1 | NC(=O)CC[C@H](NC(=O)CNC(=O)[C@@H](N)CCC(=O)O)C(=O)N[C@@H](Cc1ccc(OP(=O)(O)O)cc1)C(=O)N[C@@H](CCC(=O)O)C(=O)N[C@@H](CCC(=O)O)C(=O)NCC(=O)N1CCC[C@@H]1C(=O)O | 938 | 916 | 2.16 | 908 | 833
2 | CC[C@H](C)[C@H](NC(=O)[C@H](CCC(=O)O)NC(=O)[C@H](CCC(=O)O)NC(=O)[C@H](Cc1ccc(OP(=O)(O)O)cc1)NC(=O)[C@H](CCC(N)=O)NC(=O)CNC(=O)[C@@H](N)CCC(=O)O)C(=O)N1CCC[C@@H]1C(=O)O | 27.8 | 22.8 |  | 26.9 | 14.4
3 | CC[C@H](C)[C@H](NC(=O)[C@H](CCC(=O)O)NC(=O)CNC(=O)[C@H](Cc1ccc(OP(=O)(O)O)cc1)NC(=O)CNC(=O)[C@H](CCC(N)=O)NC(=O)[C@@H](N)CCC(=O)O)C(=O)N1CCC[C@@H]1C(=O)O | 1250 | 982 | 2.85 | 1220 | 1320
4 | CC[C@H](C)[C@H](NC(=O)CNC(=O)[C@H](CCC(=O)O)NC(=O)[C@H](Cc1ccc(OP(=O)(O)O)cc1)NC(=O)[C@H](CCC(N)=O)NC(=O)CNC(=O)[C@@H](N)CCC(=O)O)C(=O)N1CCC[C@@H]1C(=O)O | 261 | 167 | 0.536 | 242 | 171
